The term MIC50 denotes an inhibitory concentration at the 50% level, which refers to growth in some studies and to a panel of isolates in others. As usually defined, the MIC90 is an inhibitory concentration at the 90% level, which refers to growth in some studies and to a panel of isolates in others. The term MIC denotes the least concentration at which growth counts as inhibited.

The values below come from ChEMBL document CHEMBL2311373, “Monocyclic β-lactams as antibacterial agents: facing antioxidant activity of N-methylthio-azetidinones” (2013).

Converted amounts (≈) assume the structure as drawn. The source made the active and inactive calls. The rule behind the calls is not given here.

The subject of test [1] is Staphylococcus aureus. In words: Antibacterial activity against methicillin-resistant Staphylococcus aureus clinical isolates from cystic fibrosis patients assessed as growth inhibition by CLSI broth microdilution method.
Test [2] in a line: Antioxidant activity assessed as resorcinol equivalent of peroxy radical scavenging activity at pH 2.2 by BR assay. Type of test: functional. In a few lines:
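Briggs-Rauscher oscillating reaction thermostated at 25.0 °C. The resorcinol standard line was checked before each series. Relative antioxidant activity is taken from the sample and resorcinol concentrations that give the same effect.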

Test [3] can be described thus: Antioxidant activity assessed as Fe (II) equivalent of (TPTZ)2Fe3+ reducing activity after 4 mins by FRAP assay. The test is classed as functional. In a few lines:
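FRAP reagent made from TPTZ and FeCl₃ in aqueous acetate buffer. Reagent and diluted sample mixed in a cuvette; absorbance of the blue Fe²⁺ complex at 593 nm read exactly 4 min later at 25.0 °C. Four or five sample concentrations tested. Slope of absorbance vs concentration divided by the FeSO₄ standard slope gives activity in mmol equiv Fe²⁺.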

The nature of test [4]: Antioxidant activity assessed as trolox equivalent of ABTS radical scavenging activity at pH 7.4 after 6 mins by TEAC assay. Type of test: functional. Put shortly:
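ABTS radical cation preformed with K₂S₂O₈ in PBS, pH 7.4. Diluted radical solution mixed with sample dissolved in DMSO; absorbance at 734 nm read exactly 6 min later at 30.0 °C. A DMSO blank was run, and the Trolox standard was treated the same way and checked before each series. Activity is given as a ratio to Trolox with its standard error.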

The test system of test [5] is Radical scavenging activity. Description: Antioxidant activity assessed as trolox equivalent of DPPH radical scavenging activity after 15 mins by spectroscopic analysis. Type of test: functional. In a few lines:
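Absorbance at 515 nm of methanolic DPPH radical read before (A₀) and 15 min after (Af) adding sample. Inhibition % = (1 − Af/A₀) × 100. Plots of % inhibition vs concentration were fitted with lines through the origin and compared with the Trolox standard.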
Background: The DPPH test is a chemical assay of radical scavenging.

A short description of test [6]: Antioxidant activity of the compound by voltammetric analysis. Type of test: functional.
Test [7] has as its system Radical scavenging activity. Description: Antioxidant activity assessed as trolox equivalent of DPPH radical scavenging activity by spectroscopic analysis. Type of test: functional.

Regarding `CO/N=C(\C(=O)N[C@@H]1C(=O)N2C(C(=O)O)=C(COC(C)=O)CS[C@H]12)c1csc(N)n1` [CEFOTAXIME], in test [1], the MIC50 worked out at 128 µg/mL (≈ 281 µM) and the MIC90 is > 128 µg/mL.
For `CSN1C(=O)[C@H]([C@@H](C)OC(=O)c2ccc(O)c(O)c2)[C@H]1OC(C)=O`, the MIC50 in test [1] amounted to 128 µg/mL (≈ 360 µM). In test [1], the MIC90 was > 128 µg/mL. Besides, the Activity in test [2] was 0.38 µM; in test [3], 1.91 mmol; in test [4], 1.23 mmol; in test [5] it was 1.96 mmol.
For the molecule `CC(O[Si](C)(C)C(C)(C)C)[C@H]1C(=O)N/C1=C\C(=O)Sc1ccccc1` (stereo partly drawn), the outcome in test [6] was inactive.
Take `CSN1C(=O)C[C@@H]1OC(C)=O`: in test [1], the minimal inhibitory concentration (MIC) stood at 32 µg/mL (≈ 183 µM). The MIC50 in test [1] was 32 µg/mL (≈ 183 µM). Also, in test [1], the MIC90 is 64 µg/mL (≈ 365 µM). Moreover, the result in test [2], in test [3], in test [4] and in test [5] was inactive.
Consider `CSN1C(=O)[C@H]([C@@H](C)OC(=O)/C=C/c2ccc(O)c(O)c2)[C@H]1OC(C)=O`, for which the MIC50 in test [1] is 64 µg/mL (≈ 168 µM). In test [1], the MIC90 is 64 µg/mL (≈ 168 µM). Moreover, the Activity was found to be 1.95 µM in test [2], 1.98 mmol in test [3], 0.98 mmol in test [4] and 1.23 mmol in test [5].
For `CSN1C(=O)[C@H]([C@@H](C)O)[C@H]1SC(C)=O`, in test [1], the MIC50 was 64 µg/mL (≈ 272 µM). Further, in test [1], the MIC90 was 128 µg/mL (≈ 544 µM). Besides, the outcome in test [2], in test [3], in test [4] and in test [5] was inactive.
With `COc1cc(C(=O)O[C@H](C)[C@H]2C(=O)N(SC)[C@@H]2OC(C)=O)cc(OC)c1O`, in test [1], the MIC50 was found to be 64 µg/mL (≈ 160 µM). The MIC90 in test [1] worked out at 128 µg/mL (≈ 320 µM). Further, the Activity in test [2] came out at 1.8 µM; in test [3], 0.19 mmol; in test [4], 0.037 mmol; in test [5], 0.0091 mmol.
Turning to `CCOCOc1c(OC)cc(C(=O)O[C@H](C)[C@H]2C(=O)N(SC)[C@@H]2OC(C)=O)cc1OC`, the Activity in test [2] worked out at 0.7 µM. Besides, the result in test [3], in test [4] and in test [5] was inactive.
Consider VITAMIN E, for which, in test [7], the Activity turned out to be 500 µM.
On to `CSN1C(=O)CC1SC(C)=O` (stereo not drawn), for which, in test [1], the MIC stood at 16 µg/mL (≈ 83.6 µM). For the same molecule, the MIC50 in test [1] stood at 16 µg/mL (≈ 83.6 µM). In addition, the MIC90 in test [1] came to 32 µg/mL (≈ 167 µM). For the same molecule, the outcome in test [2], in test [3], in test [4] and in test [5] was inactive.
As for `CC(=O)SC1CC(=O)N1` (stereo not drawn), the MIC50 in test [1] was found to be 32 µg/mL (≈ 220 µM). Also, the MIC90 in test [1] is 64 µg/mL (≈ 441 µM). The result in test [2], in test [6], in test [3], in test [4] and in test [5] was inactive.
With `CO/N=C(\C(=O)N[C@@H]1C(=O)N2C(C(=O)O)=C(CSc3nc(=O)c(O)nn3C)CS[C@H]12)c1csc(N)n1` [CEFTRIAXONE], in test [1], the MIC50 was 8 µg/mL (≈ 14.4 µM) and the MIC90 was > 128 µg/mL.
For the molecule `CSN1CCC1=O`, the result in test [6] was inactive.
As to `O=C1O[C@H]([C@@H](O)CO)C(O)=C1O`, the Activity in test [7] is 1100 µM.
For `CSN1C(=O)[C@H]([C@@H](C)O)[C@H]1OC(C)=O`, in test [1], the MIC50 was found to be 64 µg/mL (≈ 292 µM). Moreover, the MIC90 in test [1] is > 128 µg/mL. Further, the outcome in test [2], in test [3], in test [4] and in test [5] was inactive.
